Data published in ChEMBL document CHEMBL1139007 (J Med Chem, 2006).
Values belong to the compound of their own block, whether it stands above or below them.

Key:
[1] = biological target: T1, C-C chemokine receptor type 5 (Homo sapiens, UniProt P51681); experiment: Inhibition of replication of R5 HIV1 Ba-L in MOLT4/CCR5 cells; assay type: functional, cell-based; settings: Human immunodeficiency virus 1, MOLT-4
Target sequence in this assay (P51681 whole entry, looked up): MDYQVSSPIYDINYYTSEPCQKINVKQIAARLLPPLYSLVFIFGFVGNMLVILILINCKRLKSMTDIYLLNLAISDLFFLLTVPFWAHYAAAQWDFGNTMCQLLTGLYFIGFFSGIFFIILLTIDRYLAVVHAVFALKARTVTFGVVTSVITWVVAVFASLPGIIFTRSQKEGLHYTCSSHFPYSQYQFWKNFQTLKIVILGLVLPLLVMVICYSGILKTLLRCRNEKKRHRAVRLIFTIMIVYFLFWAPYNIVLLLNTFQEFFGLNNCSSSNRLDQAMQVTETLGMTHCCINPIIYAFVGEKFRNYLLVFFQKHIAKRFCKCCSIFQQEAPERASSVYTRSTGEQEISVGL

[2] = biological target: T1, C-C chemokine receptor type 5; experiment: Displacement of [125I]RANTES from CCR5 expressed in CHO cells; assay type: cell-based
Target sequence in this assay (P51681 whole entry): as the sequence (P51681 whole entry, looked up) above

[3] = biological target: T1, C-C chemokine receptor type 5; settings: Human immunodeficiency virus 1; Ba-L; MOLT-4; 5 nM
Target sequence in this assay (P51681 whole entry, looked up): as above

[4] = tested on: Human immunodeficiency virus 1; experiment: Inhibition of replication of R5 HIV1 CTV in PMBC; assay type: functional, organism-based; settings: Human immunodeficiency virus 1, CTV
Outline: (§1)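 PHA-stimulated PBMCs infected with clinical isolate (11-55 ng p24 per 4 × 10⁶ cells) for 4 h, washed to remove unadsorbed virus, then seeded at 2 × 10⁵ cells/well with a range of compound concentrations. On day 4 cells were split 1:2 into medium with the same compound level. IC50/IC90 for inhibition of replication; triplicate, repeated 3 or 4 times with PBMCs from different donors; means reported.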

[5] = tested on: Human immunodeficiency virus 1; experiment: Inhibition of replication of R5 HIV1 HKW in PMBC; assay type: functional, organism-based; settings: Human immunodeficiency virus 1, HKW; outline: as §1
[6] = tested on: Human immunodeficiency virus 1; experiment: Inhibition of replication of R5 HIV1 HNK in PMBC; assay type: functional, organism-based; settings: Human immunodeficiency virus 1, HNK; outline: as §1
[7] = tested on: Human immunodeficiency virus 1; experiment: Inhibition of replication of R5 HIV1 HTN in PMBC; assay type: functional, organism-based; settings: Human immunodeficiency virus 1, HTN; outline: as §1
[8] = tested on: Human immunodeficiency virus 1; experiment: Inhibition of replication of R5 HIV1 HHA in PMBC; assay type: functional, organism-based; settings: Human immunodeficiency virus 1, HHA; outline: as §1
[9] = tested on: Human immunodeficiency virus 1; experiment: Inhibition of replication of R5 HIV1 KK in PMBC; assay type: functional, organism-based; settings: Human immunodeficiency virus 1, KK; outline: as §1
[10] = Plasma concentration in Sprague-Dawley rat after 5 min at 1 mg/kg, iv; assay type: ADME, organism-based; design: dose 1 mg/kg, route intravenous
Outline: (§2)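 Blood was drawn at set times (rat tail vein, dog cephalic vein, monkey femoral vein) and spun to plasma. Plasma was run on C8 HPLC, 1-min fractions counted by liquid scintillation.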

[11] = Plasma concentration in Beagle dog after 5 min at 1 mg/kg, iv; assay type: ADME, organism-based, Canis lupus familiaris; design: dose 1 mg/kg, route intravenous; outline: as §2
[12] = Plasma concentration in cynomolgus monkey after 5 min at 1 mg/kg, iv; assay type: ADME, organism-based, Macaca fascicularis; design: dose 1 mg/kg, route intravenous; outline: as §2
[13] = AUC (0-24h) in Sprague-Dawley rat at 1 mg/kg, iv; assay type: ADME, organism-based; design: time < 24 hr, dose 1 mg/kg, route intravenous; settings: plasma; outline: as §2
[14] = AUC (0-24h) in Beagle dog at 1 mg/kg, iv; assay type: ADME, organism-based, Canis lupus familiaris; design: time < 24 hr, dose 1 mg/kg, route intravenous; settings: plasma; outline: as §2
[15] = AUC (0-24h) in cynomolgus monkey at 1 mg/kg, iv; assay type: ADME, organism-based, Macaca fascicularis; design: time < 24 hr, dose 1 mg/kg, route intravenous; settings: plasma; outline: as §2
[16] = Half life in Sprague-Dawley rat plasma at 1 mg/kg, iv; assay type: ADME, organism-based; design: dose 1 mg/kg, route intravenous; outline: as §2
[17] = Half life in Beagle dog plasma at 1 mg/kg, iv; assay type: ADME, organism-based, Canis lupus familiaris; design: dose 1 mg/kg, route intravenous; outline: as §2
[18] = Half life in cynomolgus monkey plasma at 1 mg/kg, iv; assay type: ADME, organism-based, Macaca fascicularis; design: dose 1 mg/kg, route intravenous; outline: as §2
[19] = Cmax in Sprague-Dawley rat plasma at 3 mg/kg, po; assay type: ADME, organism-based; design: dose 3 mg/kg, route oral
[20] = Cmax in Beagle dog plasma at 3 mg/kg, po; assay type: ADME, organism-based, Canis lupus familiaris; design: dose 3 mg/kg, route oral
[21] = Tmax in Sprague-Dawley rat plasma at 3 mg/kg, po; assay type: ADME, organism-based; design: dose 3 mg/kg, route oral
[22] = Tmax in Beagle dog plasma at 3 mg/kg, po; assay type: ADME, organism-based, Canis lupus familiaris; design: dose 3 mg/kg, route oral
[23] = Tmax in cynomolgus monkey plasma at 3 mg/kg, po; assay type: ADME, organism-based, Macaca fascicularis; design: dose 3 mg/kg, route oral
[24] = Cmax in cynomolgus monkey plasma at 3 mg/kg, po; assay type: ADME, organism-based, Macaca fascicularis; design: dose 3 mg/kg, route oral
[25] = AUC (0-24h) in Sprague-Dawley rat at 3 mg/kg, po; assay type: ADME, organism-based; design: time < 24 hr, dose 3 mg/kg, route oral; settings: plasma
[26] = AUC (0-24h) in Beagle dog at 3 mg/kg, po; assay type: ADME, organism-based, Canis lupus familiaris; design: time < 24 hr, dose 3 mg/kg, route oral; settings: plasma
[27] = AUC (0-24h) in cynomolgus monkey at 3 mg/kg, po; assay type: ADME, organism-based, Macaca fascicularis; design: time < 24 hr, dose 3 mg/kg, route oral; settings: plasma
[28] = Bioavailability in Sprague-Dawley rat at 3 mg/kg, po; assay type: ADME, organism-based; settings: in vivo
[29] = Bioavailability in Beagle dog at 3 mg/kg, po; assay type: ADME, organism-based, Canis lupus familiaris; settings: in vivo
[30] = Bioavailability in cynomolgus monkey at 3 mg/kg, po; assay type: ADME, organism-based, Macaca fascicularis; settings: in vivo
[31] = biological target: T2, C-C chemokine receptor type 1 (Homo sapiens, UniProt P32246); experiment: Displacement of [125I]RANTES from CCR1 expressed in CHO cells; assay type: cell-based
T2 sequence (P32246 whole entry): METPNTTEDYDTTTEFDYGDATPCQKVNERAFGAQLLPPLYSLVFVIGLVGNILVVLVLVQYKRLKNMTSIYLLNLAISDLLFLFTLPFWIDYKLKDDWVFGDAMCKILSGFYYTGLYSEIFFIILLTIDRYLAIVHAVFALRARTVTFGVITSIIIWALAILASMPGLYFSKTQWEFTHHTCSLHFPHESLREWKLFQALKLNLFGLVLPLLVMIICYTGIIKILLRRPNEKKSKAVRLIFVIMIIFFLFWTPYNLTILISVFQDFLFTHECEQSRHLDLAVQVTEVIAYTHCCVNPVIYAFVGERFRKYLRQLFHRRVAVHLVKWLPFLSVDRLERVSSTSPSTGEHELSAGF
Outline: (§3)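 CHO cells stably expressing the named chemokine receptor were incubated with the [125I]-labelled ligand (RANTES for CCR5 and CCR1, eotaxin for CCR3, TARC for CCR4) and varying compound concentrations. IC50 for inhibition of ligand binding is the mean of triplicate measurements.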

[32] = biological target: T3, C-C chemokine receptor type 3 (Homo sapiens, UniProt P51677); experiment: Displacement of [125I]eotaxin from CCR3 expressed in CHO cells; assay type: cell-based; outline: as §3
T3 sequence (P51677 whole entry): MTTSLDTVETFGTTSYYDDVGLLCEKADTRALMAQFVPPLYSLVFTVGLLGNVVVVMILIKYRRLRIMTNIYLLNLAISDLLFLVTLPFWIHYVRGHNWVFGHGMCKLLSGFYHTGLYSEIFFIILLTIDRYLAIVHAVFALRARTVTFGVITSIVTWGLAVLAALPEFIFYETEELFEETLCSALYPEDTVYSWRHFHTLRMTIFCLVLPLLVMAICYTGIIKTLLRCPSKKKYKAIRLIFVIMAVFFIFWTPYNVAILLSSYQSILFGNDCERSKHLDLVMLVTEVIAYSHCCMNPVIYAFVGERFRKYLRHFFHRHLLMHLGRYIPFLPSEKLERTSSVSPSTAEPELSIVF

[33] = biological target: T4, C-C chemokine receptor type 4 (Homo sapiens, UniProt P51679); experiment: Displacement of [125I]TARC from CCR4 expressed in CHO cells; assay type: cell-based; outline: as §3
T4 sequence (P51679 whole entry): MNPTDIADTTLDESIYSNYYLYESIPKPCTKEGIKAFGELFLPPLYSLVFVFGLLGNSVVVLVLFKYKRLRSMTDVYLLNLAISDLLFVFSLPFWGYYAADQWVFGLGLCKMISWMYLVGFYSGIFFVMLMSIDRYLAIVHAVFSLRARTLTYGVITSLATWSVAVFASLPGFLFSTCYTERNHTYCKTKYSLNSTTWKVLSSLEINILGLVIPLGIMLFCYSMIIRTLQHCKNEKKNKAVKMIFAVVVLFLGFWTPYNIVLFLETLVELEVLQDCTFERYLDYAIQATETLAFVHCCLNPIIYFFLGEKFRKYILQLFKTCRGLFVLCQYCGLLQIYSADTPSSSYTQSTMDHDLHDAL

[34] = biological target: T5, C-C chemokine receptor type 7 (Homo sapiens, UniProt P32248); experiment: Displacement of [125I]MIP-3beta from CCR7 expressed in CHO cells; assay type: cell-based
T5 sequence (P32248 whole entry): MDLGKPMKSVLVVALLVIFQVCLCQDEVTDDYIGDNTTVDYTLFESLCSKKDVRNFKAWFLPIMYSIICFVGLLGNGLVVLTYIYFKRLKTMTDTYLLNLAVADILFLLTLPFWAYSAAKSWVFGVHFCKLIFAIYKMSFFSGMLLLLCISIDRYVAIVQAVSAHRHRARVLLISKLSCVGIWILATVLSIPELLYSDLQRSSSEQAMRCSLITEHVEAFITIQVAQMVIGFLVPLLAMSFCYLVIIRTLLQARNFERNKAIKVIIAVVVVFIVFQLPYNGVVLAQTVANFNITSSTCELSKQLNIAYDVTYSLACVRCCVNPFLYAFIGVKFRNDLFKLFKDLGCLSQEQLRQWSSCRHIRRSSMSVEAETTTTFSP
Outline: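 CHO cells stably expressing CCR7, run in the same way as the CCR5 binding assay. Binding of [¹²⁵I]-MIP-3β was measured across a range of test compound concentrations. IC50 is the concentration that inhibits ligand binding by 50%, reported as the mean of triplicate measurements.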

SMILES: CCCCOCCOc1ccc(-c2ccc3c(c2)/C=C(/C(=O)Nc2ccc([S@@+]([O-])Cc4cncn4CCC)cc2)CCCCCN3CC(C)C)cc1
IC50 [2]: 67 nM

SMILES: CCCCOCCOc1ccc(-c2ccc3c(c2)/C=C(/C(=O)Nc2ccc([S@@+]([O-])Cc4nncn4CCC)cc2)CCCN3CC(C)C)cc1
IC90 [1]: 10 nM
IC50 [2]: 2.4 nM

SMILES: CCCCOCCOc1ccc(-c2ccc3c(c2)/C=C(/C(=O)Nc2ccc([S@@+]([O-])Cc4cncn4CCC)cc2)CCCCN3CC(C)C)cc1
IC90 [1]: 19 nM
IC50 [2]: 6.8 nM

SMILES: CCCCOCCOc1ccc(-c2ccc3c(c2)/C=C(/C(=O)Nc2ccc([S@@+]([O-])Cc4cncn4CCC)cc2)CCCCCN3CCC)cc1
IC50 [2]: 25 nM

SMILES: CCCCOCCOc1ccc(-c2ccc3c(c2)/C=C(/C(=O)Nc2ccc([S@@+]([O-])Cc4cncn4CCC)cc2)CCCCN3CCC)cc1
IC50 [2]: 4.7 nM

SMILES: CCCCOCCOc1ccc(-c2ccc3c(c2)/C=C(/C(=O)Nc2ccc([S@@+]([O-])Cc4cncn4CCC)cc2)CCCN3CC(C)C)cc1.CS(=O)(=O)O [CENICRIVIROC MESYLATE]
IC50 [4]: 0.07 nM
IC90 [4]: 0.31 nM
IC50 [5]: 0.049 nM
IC90 [5]: 0.16 nM
IC50 [6]: 0.087 nM
IC90 [6]: 0.36 nM
IC50 [7]: 0.089 nM
IC90 [7]: 0.32 nM
IC50 [8]: 0.024 nM
IC90 [8]: 0.13 nM
IC90 [1]: 0.81 nM
IC50 [9]: 0.043 nM
IC90 [9]: 0.19 nM
concentration at 5 min [10]: 8020 ng/mL
concentration at 5 min [11]: 2320 ng/mL
concentration at 5 min [12]: 3110 ng/mL
AUC(0-t) at 24 h [13]: 7610 ng·h/mL
AUC(0-t) at 24 h [14]: 2310 ng·h/mL
AUC(0-t) at 24 h [15]: 1450 ng·h/mL
half-life [16]: 4.85 h
half-life [17]: 5.04 h
half-life [18]: 6.09 h
Cmax [19]: 485 ng/mL
Cmax [20]: 570 ng/mL
Tmax [21]: 1.3 h
Tmax [22]: 2.7 h
Tmax [23]: 2 h
Cmax [24]: 116 ng/mL
AUC(0-t) at 24 h [25]: 2320 ng·h/mL
AUC(0-t) at 24 h [26]: 6010 ng·h/mL
AUC(0-t) at 24 h [27]: 670 ng·h/mL
bioavailability [28]: 10.2%
bioavailability [29]: 88.5%
bioavailability [30]: 15.6%
IC50 [31]: > 10000 nM
IC50 [32]: 2400 nM
IC50 [33]: 1100 nM
IC50 [34]: > 10000 nM

Further lines, results first:

IC90 [1]: 860 nM
IC50 [2]: 1.9 nM
SMILES: CCCCOCCOc1ccc(-c2ccc3c(c2)C=C(C(=O)Nc2ccc([S+]([O-])Cc4cncn4CCC)cc2)CCN3CC(C)C)cc1 (configuration not stated)

IC50 [2]: 1.7 nM
inhibition [3]: 72%
SMILES: CCCCOCCOc1ccc(-c2ccc3c(c2)/C=C(/C(=O)Nc2ccc([S@@+]([O-])Cc4cncn4CCC)cc2)CCCN3CCC)cc1

IC90 [1]: 11 nM
IC50 [2]: 1.7 nM
SMILES: CCCCOCCOc1ccc(-c2ccc3c(c2)/C=C(/C(=O)Nc2ccc([S@@+]([O-])Cc4cncn4CCC)cc2)CCCN3Cc2cnn(C)c2)cc1

IC50 [2]: 2.2 nM
SMILES: CCCCOCCOc1ccc(-c2ccc3c(c2)/C=C(/C(=O)Nc2ccc([S@@+]([O-])Cc4nncn4CCC)cc2)CCCN3CCC)cc1
